Laboratory results: paper PMC2872052 (Peptides, 2010)
Where a SMILES comes first, the peptide text is derived from it. [ ]: non-standard residue; d: D form.

Molecular target: wild type rat secretin receptor (Rattus norvegicus, UniProt P23811)
Test: cAMP responses in secretin receptor-bearing CHO-SecR cells
Assay type: cell-based
Details: for agonist (biological) activity at the secretin receptor, in words: cAMP responses in CHO-SecR cells, relative to maximal response to secretin
How it was run: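 CHO cells stably expressing wild-type rat secretin receptor, grown 48 h at ~8,000 cells/well, washed twice in PBS, then stimulated 30 min at 37 °C with increasing test-compound concentrations in Krebs-Ringers/HEPES pH 7.4 with 0.2% BSA, 0.1% bacitracin and 1 mM IBMX. Lysis in 6% ice-cold perchloric acid, neutralised to pH 6, cAMP by LANCE. Normalised to maximal secretin response; three experiments in duplicate.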

wild type rat secretin receptor, sequence (P23811 26-449): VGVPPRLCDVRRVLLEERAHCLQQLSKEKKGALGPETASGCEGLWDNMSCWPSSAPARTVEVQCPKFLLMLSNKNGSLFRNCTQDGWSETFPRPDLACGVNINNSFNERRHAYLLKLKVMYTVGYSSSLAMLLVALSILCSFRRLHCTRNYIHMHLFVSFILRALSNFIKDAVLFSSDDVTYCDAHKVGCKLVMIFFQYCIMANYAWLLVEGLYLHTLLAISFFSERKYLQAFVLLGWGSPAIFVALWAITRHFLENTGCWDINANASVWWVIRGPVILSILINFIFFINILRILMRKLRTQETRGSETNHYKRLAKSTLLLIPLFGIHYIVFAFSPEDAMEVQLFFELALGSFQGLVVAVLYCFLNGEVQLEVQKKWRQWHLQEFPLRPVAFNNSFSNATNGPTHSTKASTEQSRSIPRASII

| Structure (SMILES) | EC50 | agonist (biological) activity at the secretin receptor, in words |
| --- | --- | --- |
| C[C@@H]1NC(=O)[C@H](C)NC(=O)[C@@H](C)NC(=O)[C@H](C)NC(=O)[C@H](CC(=O)O)NC(=O)[C@H](Cc2c[nH]c3ccccc23)NC1=O [c[AAWDAa]] (cyclo(AAWDA[dA])) | 23 ± 5.3 µM | full agonist activity |
| C[C@@H]1NC(=O)[C@H](C)NC(=O)[C@H](CC(=O)O)NC(=O)[C@H](Cc2c[nH]c3ccccc23)NC(=O)[C@H](C)NC(=O)[C@@H](C)NC1=O [c[AWDAAa]] (cyclo(AA[dA]AWD)) | 21 ± 4.2 µM | full agonist activity |
| O=C(O)C[C@@H]1NC(=O)[C@H](Cc2c[nH]c3ccccc23)NC(=O)[C@H](CC(=O)O)NC(=O)[C@H](Cc2c[nH]c3ccccc23)NC(=O)[C@@H](CC(=O)O)NC(=O)[C@H](Cc2c[nH]c3ccccc23)NC1=O [c[WDWDWd]] (cyclo(DWDW[dD]W)) | 11.7 ± 3 µM | – |
